The entries come from a sample that favours hits as a whole.
HUVEC inhibit: inhibitors of HUVEC proliferation, primary screen, cell-based, 384-well; 86,000 compounds, 1.1% hits; CellTiter-Glo luminescence, 72 h; active compounds read low; viability, % at 10 µM (by protocol);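 active means viability at or below 30%; inactive means viability above 30%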
H69AR inhibit: proliferation blockers of H69AR lung cancer cells, primary screen, cell-based, human, 86K library | H69AR lung tumor viability, ATP luminescence, 72 h; active compounds read low | viability, % at 10 µM | 85,000 compounds, 6% hits | AID 598, 2007;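 active means viability at or below 40%; inactive means viability above 40%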;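 further: multidrug resistant small cell line overexpressing MRP-1 efflux transporter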
HCT116 bCat-KO: primary screen for growth suppressors in beta-catenin knockout HCT116 cells (colon tumor, human) | 140,000 compounds, 1.5% hits | viability, % at 10 µM | HCT116 beta-catenin knockout viability, CellTiter-Glo, 60 h; active compounds read low;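 active means viability at or under a set limit, the compound median less 4 SD, cut at about 6% in these data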
Fibroblast inh: antiproliferative effect on LL 47 fibroblasts – human, LL 47 cells, CellTiter-Glo luminescence, primary screen; LL 47 human lung fibroblast viability, ATP luminescence; active compounds read low; viability, % at 10 µM; 85,000 compounds, 1.1% hits; AID 719, 2007;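 active means viability at or below 50% in the single dose screen; inactive means viability above 50%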;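 further: compound exposure lasted 72 h before the ATP readout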
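Assay system: human lung fibroblast line LL 47, low passage. Input: 1,150 fibroblasts seeded per well. Times: overnight cell rest, 72 h compound treatment at 37 °C. Evaluation: % viability of median cell-only signal. Technique: luminescent ATP detection, CellTiter-Glo. Control set: cell-only wells, no compound.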
PTK2B oligo ant: antagonists of Pyk2 self-association, primary screen, Q293 cells, FERM NanoBiT luminescence, HTS; z-score (the deposit names both 25 µM and 10 µM); active compounds read low; 99,000 compounds, 0.83% hits; Protein-tyrosine kinase 2-beta (Homo sapiens), Q14289;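 active means Z-score of -3 or lower, scaled per plate to the spread of control and sample wells; inactive means z-score above -3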;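 further: negative z-score means lost luminescence so less FERM oligomerization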
Target sequence (Q14289 whole entry, looked up): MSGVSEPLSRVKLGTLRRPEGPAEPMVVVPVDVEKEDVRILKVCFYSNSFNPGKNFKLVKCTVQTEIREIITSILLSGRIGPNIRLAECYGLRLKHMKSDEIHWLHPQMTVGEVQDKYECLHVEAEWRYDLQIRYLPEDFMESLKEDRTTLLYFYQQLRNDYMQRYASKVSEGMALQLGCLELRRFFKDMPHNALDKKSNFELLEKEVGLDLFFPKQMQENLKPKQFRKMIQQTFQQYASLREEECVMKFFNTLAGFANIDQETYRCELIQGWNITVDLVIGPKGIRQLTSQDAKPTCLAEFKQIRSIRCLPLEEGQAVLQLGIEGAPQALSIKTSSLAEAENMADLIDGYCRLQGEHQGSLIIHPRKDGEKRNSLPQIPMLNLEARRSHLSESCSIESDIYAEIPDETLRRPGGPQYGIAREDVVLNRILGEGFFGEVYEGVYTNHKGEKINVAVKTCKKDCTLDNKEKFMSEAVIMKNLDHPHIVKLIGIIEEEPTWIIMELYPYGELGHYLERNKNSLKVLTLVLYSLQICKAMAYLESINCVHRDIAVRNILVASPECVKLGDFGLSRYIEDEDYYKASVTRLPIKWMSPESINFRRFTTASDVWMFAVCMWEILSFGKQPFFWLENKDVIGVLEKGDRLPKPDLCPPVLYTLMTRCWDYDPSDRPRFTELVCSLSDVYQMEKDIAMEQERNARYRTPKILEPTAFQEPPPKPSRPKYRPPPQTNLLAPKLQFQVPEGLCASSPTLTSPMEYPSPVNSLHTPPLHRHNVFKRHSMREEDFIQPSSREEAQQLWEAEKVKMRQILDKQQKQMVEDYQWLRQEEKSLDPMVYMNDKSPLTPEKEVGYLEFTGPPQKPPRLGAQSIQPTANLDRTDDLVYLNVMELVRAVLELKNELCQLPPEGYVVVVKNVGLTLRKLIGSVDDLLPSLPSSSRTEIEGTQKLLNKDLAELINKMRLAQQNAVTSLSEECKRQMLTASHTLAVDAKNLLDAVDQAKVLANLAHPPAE
PTEN del growth: growth suppression of PTEN-null HCT116, primary screen, cell-based, CellTiter-Glo; HCT116 PTEN-null viability, 60 h; active compounds read low; viability, % at 10 µM; 140,000 compounds, 1.2% hits; AID 827, 2007;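 active means viability at or below a set limit, 4 SD under the median of all tested compounds, cut at about 3.7% in these data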;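 further: PTEN knockout HCT116 line with beta catenin targeted HCT116 as companion control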
Of the large screens only hits and unclear results are named; the others gave an inactive call.

Cc1sc(NC(=O)CSc2nnnn2C2CCCC2)c(C#N)c1C	none
COC(=O)COc1cccc2c(=O)n(CC(=O)NCCc3ccccc3)ccc12	none (no result: HUVEC inhibit, H69AR inhibit, Fibroblast inh, PTK2B oligo ant)
Nc1ccc(-c2nc3c(Cl)cc(N)cc3[nH]2)cc1	H69AR inhibit 30.8
CCCCC(=O)Nc1ccc(C(=O)Nc2ccc(S(=O)(=O)Nc3nccc(C)n3)cc2)cc1	none (no result: HUVEC inhibit, H69AR inhibit, Fibroblast inh, PTK2B oligo ant)
O=C(Nc1ccccc1Br)C1CCN(C(=O)Cc2ccccc2)CC1	none (no result: HUVEC inhibit, H69AR inhibit, Fibroblast inh, PTK2B oligo ant)
CC1Cc2ccccc2N1CC(=O)NCc1ccc2c(c1)OCO2 (stereo not given)	none (no result: HUVEC inhibit, H69AR inhibit, Fibroblast inh, PTK2B oligo ant)
CCOC(=O)c1c(NC(=O)c2ccc(Cl)s2)sc(C)c1C	H69AR inhibit 33 (no result: HCT116 bCat-KO, PTK2B oligo ant, PTEN del growth)
CCCCNS(=O)(=O)c1ccc(NC(=O)c2c(-c3ccccc3Cl)noc2C)cc1	H69AR inhibit 33.0
O=C(CCN1CCOCC1)c1ccc2c(c1)OCCO2	H69AR inhibit 3.3
COC12NC(=O)N(C)C1(OC)C(=O)N(C)C(=O)N2C (stereo not given)	none (no result: HUVEC inhibit, H69AR inhibit, Fibroblast inh, PTK2B oligo ant)
CC1CCN(S(=O)(=O)c2ccc(NC(=O)CN3CCOCC3)cc2)CC1	none
O=C(COC(=O)c1cc(-c2ccc(Cl)s2)nc2ccccc12)NCc1ccco1	H69AR inhibit 27
Cn1c(=O)c2c(nc(Oc3ccc4c(c3)OCO4)n2Cc2ccc(Br)cc2)n(C)c1=O	HUVEC inhibit 22.3, H69AR inhibit 17.5, Fibroblast inh 30.4 (no result: HCT116 bCat-KO, PTK2B oligo ant, PTEN del growth)
C=CCN(c1cccc(C(F)(F)F)c1)S(=O)(=O)c1cccc(C(=O)OCC(=O)NCCC)c1	none (no result: HUVEC inhibit, H69AR inhibit, Fibroblast inh, PTK2B oligo ant)
COc1ccc(NS(=O)(=O)c2ccc(Br)s2)cc1OC	none
COc1ccc(Cn2c(=O)sc3ccccc32)cc1	none
COC(=O)c1sc(N2C(=O)c3oc4ccccc4c(=O)c3C2c2cccs2)nc1C (stereo not given)	none (no result: HUVEC inhibit, H69AR inhibit, Fibroblast inh)
COC(=O)[C@@H]1CC[C@H](C)[C@@H](c2ccc(C)cc2)N1C(=O)c1ccc(/C=N/O[C@@H](C)CN2CCCCc3nc(C)c(C)cc32)cc1	HCT116 bCat-KO 5.9 (no result: HUVEC inhibit, H69AR inhibit, Fibroblast inh, PTK2B oligo ant)
O=C(Nc1ccc(Oc2ccccc2)cc1)C1CCCN(c2ncccn2)C1 (stereo not given)	H69AR inhibit 40
Cn1c(=O)[nH]c(=O)c2c1nc(Br)n2CCCSc1nc2ccccc2o1	H69AR inhibit 16
CN(C)S(=O)(=O)c1cccc(C(=O)Nc2cc(Cl)ccc2O)c1	none
COc1ccc(OC)c(NC(=O)C2COc3ccccc3O2)c1 (stereo not given)	none
CCOC(=O)c1sc(NC(=O)c2cc(-c3ccccc3C)nc3ccccc23)c(C#N)c1C	PTK2B oligo ant -3.7 (no result: HUVEC inhibit, H69AR inhibit, Fibroblast inh)
COc1ccc(OC)c(N=c2ssnc2Cl)c1	none (no result: HUVEC inhibit, H69AR inhibit, Fibroblast inh)
CCOC(=O)C(C(C)=O)c1c(Br)c(O)c(O)c2c(C(=O)c3ccc(C)cc3)coc12 (stereo not given)	H69AR inhibit 1.4, HCT116 bCat-KO 1.3, Fibroblast inh 10, PTEN del growth 1.7
CCOc1ccc(-c2[nH]ncc2Oc2ccccc2OCC)c(O)c1	H69AR inhibit 12.4
Fc1ccc(Nc2nc(N3CCOCC3)c3ccccc3n2)cc1	H69AR inhibit 34.6 (no result: HCT116 bCat-KO, PTEN del growth)
NNC(=O)CNC(c1ccccc1)c1cc(Br)ccc1NC(=O)c1ccccc1Br (stereo not given)	none (no result: HUVEC inhibit, H69AR inhibit, Fibroblast inh)
CCCOC(=O)c1ccc(Oc2cn[nH]c2-c2ccc(OC)cc2O)cc1	HUVEC inhibit 8.5
N/C(Cc1ccc([N+](=O)[O-])cc1)=N\OC(=O)c1ccc(Br)cc1	none (no result: HUVEC inhibit, H69AR inhibit, Fibroblast inh, PTK2B oligo ant)
Cc1nn(-c2ccccc2)c2c1C(c1ccc([N+](=O)[O-])cc1)N1C(=N2)C(=O)Nc2ccccc21 (stereo not given)	none (no result: HUVEC inhibit, H69AR inhibit, Fibroblast inh, PTK2B oligo ant)
COc1ccccc1C(=O)Oc1cc(N)n(S(=O)(=O)c2ccc(C)cc2)n1	none (no result: HUVEC inhibit, H69AR inhibit, Fibroblast inh)
Cc1cc(C)c(C#N)c(Cl)n1	none (no result: HUVEC inhibit, H69AR inhibit, Fibroblast inh, PTK2B oligo ant)
COC(=O)Nc1nnc(-c2ccccc2Cl)s1	none
Nc1c(C(=O)Nc2ccccc2)sc2nc3c(c(-c4ccco4)c12)CCC3	none
CCC1CCCCN1C(=O)CSc1nc2c([nH]c3ccccc32)c(=O)n1C (stereo not given)	H69AR inhibit 33.5
CC(C)C(=O)c1cn(CC(=O)NCC2CCCO2)c2ccccc12 (stereo not given)	none
CCC(=O)n1nc(-c2ccc(Cl)cc2)nc1NCc1ccccc1	H69AR inhibit 17.0 (no result: PTK2B oligo ant)
COc1cc(C(=O)Nc2cccc(-c3nc4cc(C)ccc4o3)c2C)cc(OC)c1OC	none
Cc1sc2ncnc(Sc3nnc4sc5ccccc5n34)c2c1C	H69AR inhibit 34.7 (no result: PTK2B oligo ant)
C=CCOC(=O)C(C#N)c1nc2ccccc2nc1N1CCC(C(=O)OCC)CC1 (stereo not given)	H69AR inhibit 39
CC1(C)CC(=O)CC(C2(O)C(=O)N(Cc3ccccc3)c3ccccc32)O1 (stereo not given)	H69AR inhibit 28.5 (no result: PTK2B oligo ant)
N#Cc1c(NC(=O)CSc2ncn[nH]2)sc2c1CCCCC2	H69AR inhibit 28.2

Compound activity: PubChem, several laboratories
